Bioassay records deposited in PubChem BioAssay by The Scripps Research Institute Molecular Screening Center.
M1 ag: human M1 muscarinic receptor agonism; CHO-K1 hM1, Fluo-8 calcium fluorescence, agonist mode; 0% DMSO, 100% acetylcholine EC100; P11229; activation, % at 3 µM; actives 0.33% (n = 360,000); AID 588814;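 active = activation above the run's mean compound activation plus 3 SD, cut at about 16% in these data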;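 note: peak over basal fluorescence ratio within a 140 s kinetic read after compound addition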
CHRM1 PAM: positive allosteric modulators of human M1 muscarinic receptor; P11229; CHO-K1 hM1, Fluo-8 calcium fluorescence, ACh EC20; 0% = ACh EC20, 100% = maximal ACh; activation, % at 3 µM; actives 0.088% (n = 360,000); AID 588819; in the data active = activation above about 19%, passing the limit was not always enough
M1 antag: blocks human M1 muscarinic receptor. P11229. CHO-K1 hM1, Fluo-8 calcium fluorescence, ACh EC80 antagonist. inhibition, % at 3 µM. actives 1.3% (n = 360,000);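 active = percent inhibition above its own plate's cutoff, namely the mean of that plate's compound wells plus 3 SD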;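 note: peak over basal fluorescence ratio during 140 s after agonist addition; 0% = ACh EC80 plus DMSO and 100% = DMSO alone without agonist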
m5-HT2A agonist: mouse HTR2A agonism via beta-arrestin recruitment. activation, % at 7.6 µM. CHO-K1 mHTR2A beta-arrestin complementation, luminescence; percent of 30 µM serotonin response. P35363. actives 0.66% (n = 360,000);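 active = activation above a run cutoff, the mean activation of all tested compounds plus 3 SD, cut at about 14% in these data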;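 note: 0% = plate median of compound wells and 100% = 30 µM serotonin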
TAAR1 ag: human TAAR1 agonism; Q96RJ0; actives 0.99% (n = 360,000); CHO RD-HGA16 TAAR1, Fluo-8 calcium fluorescence; vehicle wells 0%, saturating PEA agonist 100%; activation, % at 3 µM;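 active = activation above the mean activation of all test compounds in the run plus 3 SD, cut at about 38% in these data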
Target sequence (Q96RJ0 whole entry, looked up): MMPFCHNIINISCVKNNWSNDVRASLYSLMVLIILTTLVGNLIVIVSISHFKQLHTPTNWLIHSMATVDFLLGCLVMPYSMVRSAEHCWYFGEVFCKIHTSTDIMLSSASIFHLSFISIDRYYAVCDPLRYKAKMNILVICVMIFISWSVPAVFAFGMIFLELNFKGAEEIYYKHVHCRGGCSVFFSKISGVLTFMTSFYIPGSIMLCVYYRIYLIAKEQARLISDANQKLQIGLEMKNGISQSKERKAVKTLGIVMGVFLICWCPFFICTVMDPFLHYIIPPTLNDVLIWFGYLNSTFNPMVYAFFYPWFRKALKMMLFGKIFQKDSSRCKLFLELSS
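Test system: RD-HGA16 (CHO) cells co-expressing Gα16 and hTAAR1 | Doses: Single dose, 3 µM | Schedule: 17-24 h seeding, 75 min 37 °C dye, 30 min RT | Evaluation: % activation from peak over basal fluorescence ratio, DMSO-to-PEA scaled | Technique: Kinetic Fluo-8 calcium fluorescence | Benchmarks: Low control DMSO, high control PEA (EC100)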
TAAR1 antagonist: antagonists of human TAAR1 | Q96RJ0 | CHO RD-HGA16 TAAR1, Fluo-8 calcium fluorescence, antagonist | inhibition, % at 3 µM | actives 1.5% (n = 360,000);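 active = inhibition above a per-plate cutoff, the mean inhibition of test compounds on that plate plus 3 SD, cut at about 49% in these data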;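 note: 0% = DMSO plus EC80 beta-PEA response and 100% = DMSO alone without agonist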
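Test system: hTAAR1-expressing CHO RD-HGA16 cells, Gα16-coupled; Probe or stimulus: EC80 β-phenethylamine stimulus; Compound dosing: single nominal final test compound concentration of 3 µM; Timing: 140 s kinetic read after compound, 140 s after agonist; Signal: Fluo-8 calcium-sensitive fluorescence; Measure: % inhibition of agonist calcium response; Controls: DMSO and EC80 PEA controls.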
Numbers without * were called inactive; . = no result given. A selection: hits, their analogues and other compounds. The true share with any hit is near 3.9%.

SMILES	M1 ag	CHRM1 PAM	M1 antag	m5-HT2A agonist	TAAR1 ag	TAAR1 antagonist
O=C(NN1C(=O)NC2(CCCCC2)C1=O)c1ccc(-c2ccc(Cl)cc2)o1	-5	-15	29*	-4	7	29
COc1cc(/C=N/NC(=O)c2cccnc2)ccc1OC(=O)c1ccco1	-1	-1	2	-5	6	-8
COc1cccc(NC(=O)CN(C)C(=O)c2cc(C)oc2C)c1	-1	4	-3	8	2	0
CCc1ccc(OCCNc2cc(N3CCNC(C)C3)ccc2[N+](=O)[O-])cc1 (stereo unspecified)	-2	-19	27	-16	43*	8
CCCn1c(O)c(CN2CCCCC2)c(C)c(C#N)c1=O	2	8	-8	1	9	3
COc1cc(Br)cc(CN2CCN(C/C=C/c3ccccc3)CC2)c1O	-13	-32	96*	-6	19	-13
CCCCN1C[C@H](C)[C@@H](CC(=O)NC)C1=O	-1	10	-12	6	1	-6
NS(=O)(=O)c1ccc(CCNC(=O)CSc2nc3ccccc3c(=O)n2CC2CCCO2)cc1 (stereo unspecified)	-3	8	-12	4	9	-41
C#Cc1ccccc1OCCCN1CCC(C(O)(c2ccccc2)c2ccccc2)CC1	.	.	.	-8	40*	51*
Cc1ccc(NC(=O)C/C(N)=N/OC(=O)Nc2ccc(C)c(Cl)c2)cc1	-4	4	5	-5	5	-5
COc1ccc2nc(C)cc(N3CCN(S(=O)(=O)c4ccccc4F)CC3)c2c1	-8	-9	13	-18	6	18
COc1cccc(CNS(=O)(=O)c2c(C)[nH]c(C)c2C(=O)N2CCCCC2)c1	-4	3	-9	-6	4	-15
OCCC1CN(C/C(Cl)=C/c2ccccc2)CCN1C1CCCC1 (stereo unspecified)	-15	-30	22*	2	1	1
Cc1cc(OCc2cc(C(=O)N3CCN(C)C(=O)[C@@H]3C)no2)cc(C)c1Cl	5	-13	38*	2	15	28
CSc1nc(SCCN(C)C)c2c3c(sc2n1)COC(C)(C)C3	51*	-25	11	-11	0	-27
CN(C)CCNc1nc(-c2ccccc2F)c2sccc2n1	-8	-30	70*	0	4	-20
CCOC(=O)c1c(C(C)(C)C)oc2ccc(O)cc12	-4	8	3	4	.	.
COc1cccc(-n2cnnc2SC(C)C(=O)NC2CCCC2)c1 (stereo unspecified)	-1	3	0	1	2	12
CC(=O)c1ccccc1OCCOc1ccccc1C(C)=O	-7	-27	39*	0	3	0
O=C(NC(=O)c1ccccc1)Nc1ccc(-c2cnco2)cc1	-1	15	-8	3	2	-27
CCCN(CC(=O)Nc1ccccc1C)C(=O)c1cccc(S(=O)(=O)N2CCc3ccccc3C2)c1	0	-14	35*	-6	6	59*
CC1CCN(c2nc3ccccc3n2CC(=O)c2ccccc2)CC1	-5	-23	67*	-4	4	-13
CC1CCCCN1CC(=O)Nc1ccccc1Sc1ccccc1 (stereo unspecified)	-8	-25	27*	-4	4	-21
COC(=O)Nc1sc2c(c1C(=O)NCc1ccco1)CCC2	-6	9	-5	5	8	-3
COc1ccc(N(CC(=O)N2c3ccccc3CC2C)S(=O)(=O)c2c(C)nn(C)c2C)cc1 (stereo unspecified)	-7	-10	28*	-2	3	5
COc1ccc(S(=O)(=O)N2CCOC2CNC(=O)C(=O)NCc2ccccc2Cl)cc1 (stereo unspecified)	-3	1	-3	-6	2	-19
CSCCC(NC(=O)c1ccc(Cl)c([N+](=O)[O-])c1)C(=O)N1CCN(C/C=C/c2ccccc2)CC1 (stereo unspecified)	20*	-2	2	-7	0	27
